{"source": "ChEMBL document CHEMBL4014298", "about": "“Discovery of a series of 8-(1-phenylpyrrolidin-2-yl)-6-carboxamide-2-morpholino-4H-chromen-4-one as PI3Kβ/δ inhibitors for the treatment of PTEN-deficient tumours” (Bioorg Med Chem Lett, 2017)", "key": {"[1]": {"test": "Inhibition of PI3Kalpha mutant in human BT474 cells assessed as decrease in AKT phosphorylation at Thr308 after 2 hrs", "format": "cell-based", "conditions": "BT-474, 2 h"}, "[2]": {"test": "Intrinsic clearance in human hepatocytes assessed per million cells", "format": "ADME, cell-based, Hepatocyte", "conditions": "read-out: CLH"}, "[3]": {"test": "Fraction unbound in dog plasma", "format": "ADME, cell-free, Canis lupus familiaris", "how_it_was_run": "(§1)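 Plasma protein binding in mouse, dog or human plasma, reported as fraction unbound (%).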"}, "[4]": {"system": "PC-3", "test": "Antitumor activity against PTEN-deficient human PC3 cells xenografted in nude mouse assessed as tumor growth inhibition at 100 mg/kg, po bid relative to control", "format": "functional", "conditions": "PC-3, po, read-out: TGI", "how_it_was_run": "(§2)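 Nude mice bearing PTEN-deficient PC3 prostate tumour xenografts; compound given orally twice daily (b.i.d.) at 100 or 50 mg/kg over chronic dosing; tumour growth inhibition versus control determined at end of study.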"}, "[5]": {"system": "Mus musculus", "test": "In vivo inhibition of AKT phosphorylation at Ser473 in nude mouse xenografted with PTEN-deficient human PC3 cells at 100 mg/kg, po administered as single dose measured after 30 mins to 8 hrs", "format": "functional, organism-based", "how_it_was_run": "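Single oral dose (100 or 30 mg/kg) to nude mice carrying PTEN-deficient PC3 prostate xenografts; tumour AKT Ser473 phosphorylation measured at 30 min, 2 h and 8 h, with free plasma concentration determined at same time points.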"}, "[6]": {"test": "Fraction unbound in mouse plasma", "format": "ADME, cell-free", "how_it_was_run": "as §1"}, "[7]": {"target": "Sphingosine kinase 2 (Homo sapiens, UniProt Q9NRA0)", "sequence (Q9NRA0 whole entry, the tested form may be a part)": "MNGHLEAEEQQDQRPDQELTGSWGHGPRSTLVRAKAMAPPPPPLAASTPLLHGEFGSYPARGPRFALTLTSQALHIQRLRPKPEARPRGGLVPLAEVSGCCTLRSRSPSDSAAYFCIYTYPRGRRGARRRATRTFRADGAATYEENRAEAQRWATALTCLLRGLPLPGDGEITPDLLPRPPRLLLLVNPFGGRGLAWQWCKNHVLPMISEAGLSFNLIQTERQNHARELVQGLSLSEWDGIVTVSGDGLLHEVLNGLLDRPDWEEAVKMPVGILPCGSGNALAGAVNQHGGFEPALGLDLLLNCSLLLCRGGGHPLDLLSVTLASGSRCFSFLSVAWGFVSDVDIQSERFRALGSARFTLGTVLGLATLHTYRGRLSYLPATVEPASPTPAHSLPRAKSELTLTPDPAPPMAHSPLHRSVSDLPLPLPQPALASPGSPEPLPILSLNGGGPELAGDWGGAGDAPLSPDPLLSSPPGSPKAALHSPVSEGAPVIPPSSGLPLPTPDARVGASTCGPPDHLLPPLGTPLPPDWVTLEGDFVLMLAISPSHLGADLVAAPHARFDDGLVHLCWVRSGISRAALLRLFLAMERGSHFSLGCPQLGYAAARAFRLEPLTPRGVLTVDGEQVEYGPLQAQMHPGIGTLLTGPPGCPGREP", "test": "Inhibition of human SPHK 2 (1 to 654 residues) by ADP Glo HTS assay", "how_it_was_run": "(§3)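 Lipid kinase selectivity assessed in a 15-kinase panel (Dundee University lipid kinase panel), IC50 determined.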"}, "[8]": {"target": "Cytochrome P450 3A4 (Homo sapiens, UniProt P08684)", "sequence (P08684 whole entry)": "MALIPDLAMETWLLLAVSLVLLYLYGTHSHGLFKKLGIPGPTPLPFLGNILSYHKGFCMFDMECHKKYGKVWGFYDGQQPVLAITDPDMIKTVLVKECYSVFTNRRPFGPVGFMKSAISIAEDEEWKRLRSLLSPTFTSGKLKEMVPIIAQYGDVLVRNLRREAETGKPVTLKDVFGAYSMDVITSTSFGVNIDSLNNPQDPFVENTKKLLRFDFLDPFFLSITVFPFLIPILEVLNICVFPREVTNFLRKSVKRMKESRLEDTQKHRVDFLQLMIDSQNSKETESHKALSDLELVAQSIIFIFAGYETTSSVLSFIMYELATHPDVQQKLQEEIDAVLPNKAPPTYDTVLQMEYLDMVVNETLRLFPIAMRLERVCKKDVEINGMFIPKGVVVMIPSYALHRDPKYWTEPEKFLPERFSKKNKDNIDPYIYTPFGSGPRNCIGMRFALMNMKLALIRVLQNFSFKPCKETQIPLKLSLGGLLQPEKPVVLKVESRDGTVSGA", "test": "Inhibition of CYP3A4 (unknown origin)", "format": "ADME"}, "[9]": {"test": "Volume of distribution at steady state in dog blood at 4 umol/kg, iv or 10 umol/kg, po", "format": "ADME, organism-based, Canis lupus familiaris", "conditions": "read-out: Vdss"}, "[10]": {"test": "Intrinsic clearance in dog hepatocytes assessed per million cells", "format": "ADME, cell-based, Canis lupus familiaris, Hepatocyte", "conditions": "read-out: CLH", "how_it_was_run": "(§4)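 Intrinsic clearance measured in mouse or dog hepatocytes, expressed as CL_int in […].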"}, "[11]": {"target": "Phosphatidylinositol 3-kinase regulatory subunit alpha (Homo sapiens, UniProt P27986)", "test": "Inhibition of human PI3K p85alpha (1 to 724 residues) by ADP Glo HTS assay", "how_it_was_run": "as §3"}, "[12]": {"target": "Cytochrome P450 2D6 (Homo sapiens, UniProt P10635)", "test": "Inhibition of CYP2D6 (unknown origin)", "format": "ADME"}, "[13]": {"test": "Oral bioavailability in mouse blood at 30 umol/kg", "format": "ADME, organism-based"}, "[14]": {"test": "AUC in mouse at 30 umol/kg, po", "format": "ADME", "conditions": "in vivo"}, "[15]": {"target": "T1, Phosphatidylinositol 4,5-bisphosphate 3-kinase catalytic subunit gamma isoform (Homo sapiens, UniProt P48736)", "T1 sequence (P48736 whole entry, the tested form may be a part, canonical isoform)": "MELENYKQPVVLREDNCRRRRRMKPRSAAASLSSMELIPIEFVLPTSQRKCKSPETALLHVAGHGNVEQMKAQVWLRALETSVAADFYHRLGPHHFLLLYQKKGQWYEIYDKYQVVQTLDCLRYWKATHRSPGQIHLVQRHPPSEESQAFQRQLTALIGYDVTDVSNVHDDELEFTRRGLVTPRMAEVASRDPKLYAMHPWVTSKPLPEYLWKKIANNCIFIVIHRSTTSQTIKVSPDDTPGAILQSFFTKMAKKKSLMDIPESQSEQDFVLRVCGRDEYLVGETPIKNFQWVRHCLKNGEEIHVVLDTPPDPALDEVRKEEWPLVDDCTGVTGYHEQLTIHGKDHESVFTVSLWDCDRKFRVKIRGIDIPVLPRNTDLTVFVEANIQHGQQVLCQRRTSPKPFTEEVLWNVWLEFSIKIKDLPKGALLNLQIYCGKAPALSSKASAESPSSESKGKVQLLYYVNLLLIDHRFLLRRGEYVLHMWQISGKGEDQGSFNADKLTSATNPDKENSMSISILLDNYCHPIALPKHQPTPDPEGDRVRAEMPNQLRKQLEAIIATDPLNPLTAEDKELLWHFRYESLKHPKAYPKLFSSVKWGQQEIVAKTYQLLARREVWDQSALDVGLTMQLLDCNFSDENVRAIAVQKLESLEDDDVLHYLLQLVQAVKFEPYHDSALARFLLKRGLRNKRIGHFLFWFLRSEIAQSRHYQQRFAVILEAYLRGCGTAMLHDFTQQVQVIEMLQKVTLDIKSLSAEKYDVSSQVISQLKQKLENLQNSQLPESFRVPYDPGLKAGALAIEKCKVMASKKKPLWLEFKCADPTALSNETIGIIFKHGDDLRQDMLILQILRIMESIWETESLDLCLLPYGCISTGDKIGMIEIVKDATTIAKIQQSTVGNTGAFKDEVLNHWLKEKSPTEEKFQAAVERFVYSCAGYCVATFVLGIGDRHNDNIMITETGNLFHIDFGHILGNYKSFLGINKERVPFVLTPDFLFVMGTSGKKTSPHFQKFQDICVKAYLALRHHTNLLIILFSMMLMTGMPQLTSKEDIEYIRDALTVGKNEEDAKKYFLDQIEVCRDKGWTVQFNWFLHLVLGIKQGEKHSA", "test": "Inhibition of human PI3Kgamma (2 to 1102 residues) by ADP Glo HTS assay", "how_it_was_run": "as §3"}, "[16]": {"test": "Apparent permeability across apical to basolateral side in human Caco2 cells", "conditions": "Caco-2"}, "[17]": {"target": "Phosphatidylinositol 4,5-bisphosphate 3-kinase catalytic subunit beta isoform (Homo sapiens, UniProt P42338)", "sequence (P42338 whole entry, canonical isoform)": "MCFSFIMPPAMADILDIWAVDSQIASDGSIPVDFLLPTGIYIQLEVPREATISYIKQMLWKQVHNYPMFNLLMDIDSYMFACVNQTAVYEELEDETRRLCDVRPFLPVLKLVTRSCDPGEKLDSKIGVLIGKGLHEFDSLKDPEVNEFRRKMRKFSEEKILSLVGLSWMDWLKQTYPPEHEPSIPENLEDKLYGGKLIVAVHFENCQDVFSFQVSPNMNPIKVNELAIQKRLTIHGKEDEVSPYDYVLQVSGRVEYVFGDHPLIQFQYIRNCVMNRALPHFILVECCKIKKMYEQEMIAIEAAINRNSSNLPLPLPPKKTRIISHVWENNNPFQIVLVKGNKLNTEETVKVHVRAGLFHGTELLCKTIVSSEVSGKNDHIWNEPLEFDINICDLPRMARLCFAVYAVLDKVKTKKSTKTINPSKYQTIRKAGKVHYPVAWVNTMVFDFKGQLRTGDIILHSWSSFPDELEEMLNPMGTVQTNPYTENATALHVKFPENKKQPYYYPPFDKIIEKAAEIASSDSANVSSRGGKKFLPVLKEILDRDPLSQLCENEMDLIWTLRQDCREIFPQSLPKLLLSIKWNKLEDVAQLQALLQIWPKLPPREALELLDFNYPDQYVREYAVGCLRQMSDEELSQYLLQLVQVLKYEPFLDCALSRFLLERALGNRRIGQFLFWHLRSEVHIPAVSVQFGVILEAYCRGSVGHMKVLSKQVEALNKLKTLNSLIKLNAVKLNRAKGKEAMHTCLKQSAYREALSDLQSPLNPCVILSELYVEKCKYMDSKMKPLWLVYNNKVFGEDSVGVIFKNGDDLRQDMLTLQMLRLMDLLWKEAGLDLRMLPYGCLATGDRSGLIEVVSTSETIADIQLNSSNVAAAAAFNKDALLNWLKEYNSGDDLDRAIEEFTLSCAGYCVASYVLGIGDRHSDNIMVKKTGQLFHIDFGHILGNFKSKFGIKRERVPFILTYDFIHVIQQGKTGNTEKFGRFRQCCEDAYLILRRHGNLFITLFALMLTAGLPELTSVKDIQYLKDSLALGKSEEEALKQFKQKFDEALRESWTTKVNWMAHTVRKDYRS", "test": "Inhibition of PI3Kbeta in PTEN-deficient human MDA-MB-468 cells assessed as decrease in AKT phosphorylation at Ser473 measured after 2 hrs"}, "[18]": {"test": "Volume of distribution at steady state in mouse blood at 5 umol/kg, iv or 30 umol/kg, po", "format": "ADME, organism-based", "conditions": "read-out: Vdss"}, "[19]": {"target": "MAP/microtubule affinity-regulating kinase 4 (Homo sapiens) (UniProt Q96L34)", "test": "Inhibition of human MARK4 (2 to 752 residues) at 1 uM after 5 mins in presence of [33P]ATP by filter binding assay relative to control"}, "[20]": {"target": "MAP kinase-interacting serine/threonine-protein kinase 1 (Homo sapiens) (UniProt Q9BUB5)", "test": "Inhibition of human MNK1 (2 to 424 residues) at 1 uM after 5 mins in presence of [33P]ATP by filter binding assay relative to control"}, "[21]": {"target": "Choline kinase alpha (Homo sapiens, UniProt P35790)", "sequence (P35790 whole entry, the tested form may be a part)": "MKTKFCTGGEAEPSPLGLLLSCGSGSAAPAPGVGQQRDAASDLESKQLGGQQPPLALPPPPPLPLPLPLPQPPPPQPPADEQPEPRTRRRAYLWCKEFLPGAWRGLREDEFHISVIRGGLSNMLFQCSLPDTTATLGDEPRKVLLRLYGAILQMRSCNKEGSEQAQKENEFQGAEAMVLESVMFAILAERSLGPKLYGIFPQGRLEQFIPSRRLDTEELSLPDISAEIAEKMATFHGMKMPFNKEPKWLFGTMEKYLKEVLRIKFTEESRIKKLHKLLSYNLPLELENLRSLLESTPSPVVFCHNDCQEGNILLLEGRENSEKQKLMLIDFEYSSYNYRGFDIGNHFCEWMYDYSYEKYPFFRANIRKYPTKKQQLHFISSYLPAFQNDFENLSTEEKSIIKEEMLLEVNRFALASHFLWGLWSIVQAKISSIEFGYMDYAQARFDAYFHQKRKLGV", "test": "Inhibition of human CHKalpha (1 to 457 residues) by ADP Glo HTS assay", "how_it_was_run": "as §3"}, "[22]": {"target": "T1, Phosphatidylinositol 4,5-bisphosphate 3-kinase catalytic subunit gamma isoform", "test": "Inhibition of recombinant human PI3Kgamma using PIP2 as substrate preincubated for 20 mins followed by substrate addition measured after 80 mins in presence of ATP by Kinase Glo luminescence assay", "how_it_was_run": "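Enzyme IC50 against PI3Kγ, single determination (n=1).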"}, "[23]": {"system": "PC-3", "test": "Antitumor activity against PTEN-deficient human PC3 cells xenografted in nude mouse assessed as tumor growth inhibition at 50 mg/kg, po bid relative to control", "format": "functional", "conditions": "PC-3, po, read-out: TGI", "how_it_was_run": "as §2"}, "[24]": {"test": "Lipophilicity, log D of the compound at pH 7.4", "conditions": "buffer"}, "[25]": {"target": "Sphingosine kinase 1 (Homo sapiens, UniProt Q9NYA1)", "sequence (Q9NYA1 whole entry, the tested form may be a part)": "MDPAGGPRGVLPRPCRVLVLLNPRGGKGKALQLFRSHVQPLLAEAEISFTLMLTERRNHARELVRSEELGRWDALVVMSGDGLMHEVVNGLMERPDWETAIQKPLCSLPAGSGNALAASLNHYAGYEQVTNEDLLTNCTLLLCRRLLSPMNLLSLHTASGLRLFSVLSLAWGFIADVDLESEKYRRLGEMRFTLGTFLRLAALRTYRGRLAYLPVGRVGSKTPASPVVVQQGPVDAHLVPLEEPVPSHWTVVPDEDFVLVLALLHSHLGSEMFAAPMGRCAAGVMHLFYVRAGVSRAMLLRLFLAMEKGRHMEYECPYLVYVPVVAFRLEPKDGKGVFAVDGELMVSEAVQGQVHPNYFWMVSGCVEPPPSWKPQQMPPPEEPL", "test": "Inhibition of human SphK1 (1 to 384 residues) by ATP-Glo HTS assay", "how_it_was_run": "as §3"}, "[26]": {"target": "Phosphatidylinositol 4,5-bisphosphate 3-kinase catalytic subunit alpha isoform (Homo sapiens, UniProt P42336, E542K)", "test": "Inhibition of human PI3Kalpha (2 to 1068 residues)/p85 (1 to 724 residues) E542K mutant by ADP Glo HTS assay", "how_it_was_run": "as §3"}, "[27]": {"test": "Intrinsic clearance in mouse hepatocytes assessed per million cells", "format": "ADME, cell-based, Hepatocyte", "conditions": "read-out: CLH", "how_it_was_run": "as §4"}, "[28]": {"target": "Diacylglycerol kinase gamma (Homo sapiens, UniProt P49619)", "sequence (P49619 whole entry, the tested form may be a part)": "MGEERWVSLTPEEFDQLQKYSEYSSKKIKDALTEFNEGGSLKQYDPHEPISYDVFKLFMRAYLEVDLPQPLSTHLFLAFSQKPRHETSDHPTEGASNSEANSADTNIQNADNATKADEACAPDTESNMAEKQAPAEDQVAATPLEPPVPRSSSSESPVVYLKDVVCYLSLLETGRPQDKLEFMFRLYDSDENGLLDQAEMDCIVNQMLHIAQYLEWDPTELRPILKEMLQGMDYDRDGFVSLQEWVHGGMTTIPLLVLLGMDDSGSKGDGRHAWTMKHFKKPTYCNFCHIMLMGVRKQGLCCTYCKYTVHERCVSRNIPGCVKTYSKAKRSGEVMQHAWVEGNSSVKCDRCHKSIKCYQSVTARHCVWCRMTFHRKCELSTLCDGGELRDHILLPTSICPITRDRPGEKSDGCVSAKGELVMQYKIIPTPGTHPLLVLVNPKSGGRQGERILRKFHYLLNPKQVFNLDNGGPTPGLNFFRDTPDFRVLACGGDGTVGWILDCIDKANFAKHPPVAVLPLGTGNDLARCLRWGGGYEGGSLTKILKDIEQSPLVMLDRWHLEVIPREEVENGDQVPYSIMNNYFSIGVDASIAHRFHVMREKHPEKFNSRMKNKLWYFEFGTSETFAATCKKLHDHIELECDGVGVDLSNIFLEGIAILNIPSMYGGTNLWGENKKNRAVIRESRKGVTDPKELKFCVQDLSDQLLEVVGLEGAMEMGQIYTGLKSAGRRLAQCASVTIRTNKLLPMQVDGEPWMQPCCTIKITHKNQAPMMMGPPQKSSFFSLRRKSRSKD", "test": "Inhibition of human DGKgamma (1 to 752 residues) by ADP Glo HTS assay", "how_it_was_run": "as §3"}}, "note": "Calls of active or inactive are those of the source. The rule behind the calls is not given here."}
{"smiles": "O=C(c1cc([C@H]2CCCN2c2cc(F)cc(F)c2)c2oc(N3CCOCC3)cc(=O)c2c1)N1CCOCC1", "values": [{"measurement": "IC50", "setting": "[1]", "value": 0.14, "unit": "µM"}, {"measurement": "hepatocyte CLint", "setting": "[2]", "value": "2.7 to 5", "unit": "µL/min/1e6 cells"}, {"measurement": "fraction unbound", "setting": "[3]", "value": 0.28}, {"measurement": "inhibition in vivo at 100 mg/kg", "setting": "[4]", "value": 83, "unit": "%"}, {"measurement": "inhibition", "setting": "[5]", "value": "Active"}, {"measurement": "fraction unbound", "setting": "[6]", "value": 0.19}, {"measurement": "IC50", "setting": "[7]", "value": "> 50", "unit": "µM"}, {"measurement": "IC50", "setting": "[8]", "value": "> 30", "unit": "µM"}, {"measurement": "Vd", "setting": "[9]", "value": 1.2, "unit": "L/kg"}, {"measurement": "hepatocyte CLint", "setting": "[10]", "value": 23, "unit": "µL/min/1e6 cells"}, {"measurement": "IC50", "setting": "[11]", "value": "> 50", "unit": "µM"}, {"measurement": "IC50", "setting": "[12]", "value": "> 30", "unit": "µM"}, {"measurement": "bioavailability", "setting": "[13]", "value": 26, "unit": "%"}, {"measurement": "AUC", "setting": "[14]", "value": 2.8, "unit": "µM·h"}, {"measurement": "IC50", "setting": "[15]", "value": "> 50", "unit": "µM"}, {"measurement": "Papp A→B", "setting": "[16]", "value": 18, "unit": "×10⁻⁶ cm/s"}, {"measurement": "IC50", "setting": "[17]", "value": 0.0011, "unit": "µM"}, {"measurement": "Vd", "setting": "[18]", "value": 1, "unit": "L/kg"}, {"measurement": "inhibition", "setting": "[19]", "value": 32, "unit": "%"}, {"measurement": "inhibition", "setting": "[20]", "value": 36, "unit": "%"}, {"measurement": "IC50", "setting": "[21]", "value": "> 50", "unit": "µM"}, {"measurement": "IC50", "setting": "[22]", "value": 0.19, "unit": "µM"}, {"measurement": "inhibition in vivo at 50 mg/kg", "setting": "[23]", "value": 71, "unit": "%"}, {"measurement": "logD", "setting": "[24]", "value": 2.5}, {"measurement": "IC50", "setting": "[25]", "value": 29, "unit": "µM"}, {"measurement": "IC50", "setting": "[26]", "value": "> 50", "unit": "µM"}, {"measurement": "hepatocyte CLint", "setting": "[27]", "value": 68, "unit": "µL/min/1e6 cells"}, {"measurement": "IC50", "setting": "[28]", "value": "> 50", "unit": "µM"}]}
